How the values were obtained:
[1] = Cytotoxicity against mitoxantrone-sensitive human HCT116 cells at 10 uM assessed as viable cells after 48 hrs; assay type: cell-based, HCT-116; conditions: read-out: Activity
Summary of the method: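 HCT116/S cells exposed to compound at 10, 1 and 0.1 μM; cell cycle distribution (G0/G1, S, G2/M) and viability by flow cytometry after trypsin/spermine detergent buffer 10 min room temperature, trypsin inhibitor plus ribonuclease A 10 min, then PI 10 min, read immediately.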

[2] = molecular target: T1, Broad substrate specificity ATP-binding cassette transporter ABCG2 (Homo sapiens, UniProt Q9UNQ0); assay: Inhibition of BCRP expressed in mitoxantrone-resistant human HCT116 cells assessed as increase in mitoxantrone accumulation at 10 uM after 15 mins; assay type: cell-based; conditions: hct-116, 0.25 h
T1 sequence (Q9UNQ0 whole entry): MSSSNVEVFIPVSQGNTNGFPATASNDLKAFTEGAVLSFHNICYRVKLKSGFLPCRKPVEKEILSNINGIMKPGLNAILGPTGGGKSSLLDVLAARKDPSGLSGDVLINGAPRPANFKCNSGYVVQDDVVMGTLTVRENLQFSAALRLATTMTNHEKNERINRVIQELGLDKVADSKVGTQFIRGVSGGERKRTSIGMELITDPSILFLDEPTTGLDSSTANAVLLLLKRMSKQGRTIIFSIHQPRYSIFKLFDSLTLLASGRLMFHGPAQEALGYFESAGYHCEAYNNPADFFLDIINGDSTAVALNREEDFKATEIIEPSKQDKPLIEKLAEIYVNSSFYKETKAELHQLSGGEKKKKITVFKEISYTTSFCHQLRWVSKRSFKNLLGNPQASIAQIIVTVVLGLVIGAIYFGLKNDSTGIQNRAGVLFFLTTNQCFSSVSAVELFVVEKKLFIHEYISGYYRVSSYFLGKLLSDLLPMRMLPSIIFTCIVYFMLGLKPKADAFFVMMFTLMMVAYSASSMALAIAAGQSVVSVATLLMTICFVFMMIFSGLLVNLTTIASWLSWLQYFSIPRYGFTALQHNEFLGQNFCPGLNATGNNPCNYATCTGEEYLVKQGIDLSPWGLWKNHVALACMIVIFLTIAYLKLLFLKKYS
Summary of the method: (§1)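 HCT116/R cells from ~90% confluent flasks, trypsinized, washed and resuspended at 10^6 cells/mL in serum-free RPMI. Preincubated 15 min at 37 °C with modulator (10 to 0.1 μM final, from 10 mM DMSO stock), then 3 μM mitoxantrone added for 30 min. Stopped with ice-cold PBS, washed; intracellular mitoxantrone by flow cytometry (488 nm excitation, 670 nm band-pass), mean fluorescence intensity in arbitrary units.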

[3] = molecular target: T1, Broad substrate specificity ATP-binding cassette transporter ABCG2; assay: Inhibition of BCRP expressed in mitoxantrone-resistant human HCT116 cells assessed as increase in mitoxantrone accumulation at 1 uM after 15 mins; assay type: cell-based; conditions: hct-116, 0.25 h; summary of the method: as §1
HCT-116 [4] = assay: Potentiation of mitoxantrone-induced cytotoxicity in mitoxantrone-resistant human HCT116 cells at 10 uM assessed as apoptotic cells after 48 hrs by flow cytometry; assay type: cell-based; conditions: hct-116, 48 h
Summary of the method: (§2)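 After 24 h attachment, HCT116/R medium replaced with fresh medium holding 1 μM mitoxantrone plus modulator (10, 1, 0.1 μM); 48 h at 37 °C, PBS washes. Dead cells by propidium iodide uptake (2 μg/mL) in unfixed cells, FSC/FL2 flow cytometry; apoptosis by annexin V-FITC/PI staining, 10 min room temperature, flow cytometry; viable, apoptotic and dead percentages reported.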

HCT-116 [5] = assay: Potentiation of mitoxantrone-induced cytotoxicity in mitoxantrone-resistant human HCT116 cells at 10 uM assessed as dead cells after 48 hrs by flow cytometry; assay type: cell-based; conditions: hct-116, 48 h; summary of the method: as §2

SMILES | Fluorescence intensity [2] [a.u.] | also measured
CC(C)(C)OC(=O)N1CCN(C(=O)c2cc(=O)c3c(O)cccc3o2)CC1 | 179 | viability at 48 h, 10 µM [1]: 60%
O=C(NCCc1ccccc1)c1cc(=O)c2c(O)cccc2o1 | 282 | viability at 48 h, 10 µM [1]: 60%
Cc1ccc(NC(=O)c2ccc(CN3CCN(C)CC3)cc2)cc1Nc1nccc(-c2cccnc2)n1 [IMATINIB] | 334 | 
O=C(c1cc(=O)c2c(O)cccc2o1)N1CCN(CCO)CC1 | 72 | 
CCCN1CCN(C(=O)c2cc(=O)c3c(O)cccc3o2)CC1 | 104 | 
CC(=O)N1CCN(C(=O)c2cc(=O)c3c(O)cccc3o2)CC1 | 112 | 
COc1ccc(CNC(=O)c2cc(=O)c3c(O)cccc3o2)cc1OC | 197 | 
COc1ccc(CCNC(=O)c2cc(=O)c3c(O)cccc3o2)cc1 | 320 | Activity [3]: Active; Activity (HCT-116 [4]): 42%; Activity (HCT-116 [5]): 8%
COc1ccc(CCNC(=O)c2cc(=O)c3c(O)cccc3o2)cc1OC | 315 | Activity [3]: Active; viability at 48 h, 10 µM [1]: 60%
CCCCN1CCN(C(=O)c2cc(=O)c3c(O)cccc3o2)CC1 | 223 | Activity (HCT-116 [4]): 27%; viability at 48 h, 10 µM [1]: 60%; Activity (HCT-116 [5]): 22%
O=C(c1cc(=O)c2c(O)cccc2o1)N1CCNCC1 | 86 | 
CCCCCN1CCN(C(=O)c2cc(=O)c3c(O)cccc3o2)CC1 | 225 | 
CCN1CCN(C(=O)c2cc(=O)c3c(O)cccc3o2)CC1 | 108 | 
COc1ccc2c3c([nH]c2c1)[C@H](C=C(C)C)N1C(=O)[C@@H]2CCCN2C(=O)[C@@H]1C3 [FUMITREMORGIN] | 315 | 
CC(C)CN1CCN(C(=O)c2cc(=O)c3c(O)cccc3o2)CC1 | 92 | 
O=C(c1cc(=O)c2c(O)cccc2o1)N1CCN(CC2CCCCC2)CC1 | 92 | 
